Source: PubChem
Compounds with a hit are over-represented: about 2.6% of the library has one in this group of screens.
OX1R antag-1 = human HCRTR1 antagonism; O43613; CHO/OX1R cells, Fluo-8 calcium fluorescence, orexin A; inhibition, % at 5 µM; hit rate 0.43% among 330,000; AID 434989;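 active = inhibition above its plate's threshold, mean inhibition of all tested compounds on the plate plus 3 SD, cut at about 37% in these data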;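 also: 0% = orexin A challenge wells and 100% = SB-334867-A antagonist wells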
OX1R antag-2 = antagonists of human orexin 1 receptor (OX1R) | O43613 | OX1R-expressing cells, FRET antagonist read-out | inhibition, % at 6.6 µM | hit rate 1.8% among 330,000 | AID 485270; in the data active = inhibition mostly above about 38%, no sharp cut-off; inactive = mostly below about 40%;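 also: 0% = agonist challenge alone and 100% = reference antagonist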
OXTR potentiate = human OXTR potentiation; CHO-OTR cells, Fluo-8 calcium fluorescence, potentiator mode; 0% = oxytocin EC15, 100% = EC100; activation, % at 3 µM; hit rate 0.061% among 320,000;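 active = activation above that plate's cutoff, the mean activation of tested compounds plus 3 SD, cut at about 6.6% in these data, passing the limit was not always enough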;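 also: 100% uses oxytocin at 75 nM as the full agonist control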
Target sequence (P30559 whole entry, looked up): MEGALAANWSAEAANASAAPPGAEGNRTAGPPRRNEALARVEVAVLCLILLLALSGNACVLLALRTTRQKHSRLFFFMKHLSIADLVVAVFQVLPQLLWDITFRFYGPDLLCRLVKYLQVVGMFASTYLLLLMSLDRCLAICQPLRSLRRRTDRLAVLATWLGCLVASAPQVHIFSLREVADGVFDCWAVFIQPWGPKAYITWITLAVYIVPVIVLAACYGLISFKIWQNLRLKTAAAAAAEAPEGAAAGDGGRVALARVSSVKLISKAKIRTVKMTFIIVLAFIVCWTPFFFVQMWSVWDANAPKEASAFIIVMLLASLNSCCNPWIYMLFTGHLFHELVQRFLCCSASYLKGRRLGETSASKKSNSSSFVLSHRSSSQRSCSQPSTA
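test system = CHO-OTR cells, human receptor | compound = single-point 3.0 µM | schedule = 6 min compound pre-incubation at room temperature, 100 s kinetic read | signal = Fluo-8 no-wash calcium dye fluorescence, excitation 470-495 nm, emission 515-575 nm | repeats = single well per compound, singlicate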
V1R ag counter = counter-screen for oxytocin receptor agonists: human V1a receptor agonists | P37288 | CHO-V1R cells, Fluo-8 calcium fluorescence, agonist mode; 0% DMSO, 100% 3 nM vasopressin | activation, % at 3 µM | hit rate 0.25% among 320,000;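 active = activation above the mean activation of all tested compounds plus 3 SD, per screening run, cut at about 20% in these data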;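 also: signal is peak over basal fluorescence ratio across a 100 second FLIPR read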
OXTR agonist = agonists of human oxytocin receptor | hit rate 0.32% among 320,000 | CHO-OTR cells, Fluo-8 calcium fluorescence; normalized: DMSO 0%, oxytocin 100% | activation, % at 3 µM | AID 2435 | P30559;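 active = activation above the mean of all tested compounds plus 3 SD, cutoff set per screening run, cut at about 20% in these data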;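 also: peak over basal fluorescence ratio from a 100 s FLIPR kinetic read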
CHO parental Ca = counter-screen: ATP calcium response change in parental CHO cells; parental CHO-K1, ATP-induced calcium, Fluo-8 fluorescence; inhibition, % at 5.6 µM; hit rate 0.63% among 330,000;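 active = inhibition above that plate's mean sample inhibition plus 3 SD, cut at about 26% in these data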;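 also: 0% = ATP-challenged DMSO wells and 100% = DMSO wells without ATP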
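Test system: untransfected parental CHO cell line; also added: ATP stimulus; dosing: 5.6 µM, single dose; signal: calcium-sensitive Fluo-8 fluorescence; measure: percent inhibition of ATP-evoked calcium rise, normalized to controls; benchmarks: low control ATP plus DMSO, high control DMSO only; replication: one well per compound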
Numbers without * were called inactive; . = not tested or not shown.

SMILES	OX1R antag-1	OX1R antag-2	OXTR potentiate	V1R ag counter	OXTR agonist	CHO parental Ca
O=C(NNC(=O)C12CC3CC(CC(C3)C1)C2)c1ccccc1O	-10.3	4.3	-3.5	-0.3	0.5	-2.8
Cc1cccc(NC(=O)c2ccc(Cl)c(S(=O)(=O)N3CCc4ccccc43)c2)n1	27.2	34.5*	-9.2	2.3	0.0	-13.7
Clc1ccc2[nH]c3c(NCCN4CCOCC4)ncnc3c2c1	-13.2	8.7	-7.1	1.9	3.2	-9.8
CC(C)CCC(C(=O)NC(C)c1ccccc1)C(=O)NC(C)c1ccccc1 (stereo not given)	14.1	42.8*	-21.6	2.5	0.8	-22.0
Cc1ccc(CCNC(=O)Cn2ccc3cc(S(=O)(=O)N4CCCC4)ccc32)cc1	21.7	56.0*	-20.1	2.4	1.2	-18.7
O=C(NNC(=O)c1ccc(F)cc1F)c1ccc(-n2cnnn2)cc1	-4.6	-9.0	-1.8	1.0	-0.3	-0.8
COC(=O)c1sccc1-c1ccc(C(=O)Nc2cccc(Cl)c2)o1	13.2	73.6*	-8.2	-0.6	-1.5	13.9
CC(C)(C)OC(=O)N[C@@H](Cc1ccccc1)c1nnc(S(=O)(=O)Cc2ccccc2)o1	29.7	20.0	-6.6	0.6	-0.4	31.9*
COc1ccc(NC(=O)Cn2c3ccccc3c3nc4n(c(=O)c32)CCS4)cc1	4.1	73.8*	-5.6	-0.4	0.0	-5.2
CCOC(=O)c1sc(C)c2c(=O)n(CC)nnc12	7.5	63.1*	-4.6	-0.5	-1.4	-9.3
N#Cc1cc(O)c(-n2nnc3ccccc32)cc1C#N	2.1	2.8	-15.9	0.3	-1.0	-3.3
CC(C)N(Cc1nccn1C)C(=O)c1cc(COc2ccc3ncccc3c2)on1	-10.0	22.4	-9.2	8.4	8.5	1.6
COc1ccc(NC(=O)c2c(Nc3ccccc3)sc(C(=O)c3ccc(F)cc3)c2N)cc1	13.8	19.4	-8.1	6.8	9.1	31.0*
O=C(NCCNc1ccc([N+](=O)[O-])cc1C(F)(F)F)c1ccccc1F	26.6	41.9	-16.3	3.5	1.8	41.7*
COc1cccc(OCCn2cc(C(C)=O)c3ccccc32)c1	1.5	19.7	-18.8	10.1	11.4	32.1*
COC(=O)c1ccc(OCC(O)CN2CCN(C(=O)c3ccco3)CC2)c(OC)c1 (stereo not given)	-24.6	-0.7	-3.2	1.3	0.7	-4.5
CCOC(=O)/C(C#N)=N/Nc1ccc(S(=O)(=O)N2CCc3ccccc32)cc1	-2.9	35.8	-11.1	10.4	14.8	-6.9
CNC(=O)c1c(NC(=O)c2cccc(C)c2)sc2c1CCC2	-18.0	44.2*	-10.1	-1.0	-2.1	-20.1
O=C1N=c2ccccc2=C1c1sc(=O)[nH]c1O	3.0	35.7	2.8	-1.9	-1.4	-18.1
CN(C)c1ccc(/C=C(\NC(=O)c2ccccc2)C(=O)NCCCn2ccnc2)cc1	-1.0	40.2*	-5.8	-0.7	-0.4	-5.0
COc1cccc(N2CCN(c3ccc(N4C(=O)CCC4=O)cc3[N+](=O)[O-])CC2)c1	28.3	38.3	-17.4	10.3	6.4	32.9*
O=C(CSc1nc2[nH]ncc2c(=O)[nH]1)Nc1ccccc1	-2.1	5.1	-7.4	0.4	-0.1	-3.2
O=[N+]([O-])c1ccc(N=Nc2c(Cl)cc(O)cc2Cl)cc1	39.1*	58.1*	-9.4	12.7	17.6	66.6*
CC(c1ccco1)N(C(=O)c1ccccc1NS(=O)(=O)c1ccc(Cl)cc1)c1ccccn1 (stereo not given)	-2.9	32.1	-4.8	1.0	-2.7	-11.8
COc1cccc(CNC(=O)CN2C(=O)CSc3ccc(S(=O)(=O)N4CCOCC4)cc32)c1	-26.9	37.0*	-4.0	1.7	0.1	-29.3
SMILES	OX1R antag-1	OX1R antag-2	OXTR potentiate	V1R ag counter	OXTR agonist	CHO parental Ca
Cc1ccccc1CNc1ncnc2cc(Cl)ccc12	-28.3	14.5	-17.7	9.1	8.1	-11.5
COc1ccc2oc(=N)c(C(=O)Nc3ccccc3)cc2c1	-4.2	75.6*	-15.1	0.9	0.1	10.0
Cc1nc2nc[nH]n2c(=O)c1NS(=O)(=O)c1ccc([N+](=O)[O-])cc1	-8.0	44.2*	5.4	5.4	1.2	-9.2
CCCCNC(=O)COC(=O)c1c2c(nc3ccccc13)/C(=C/c1cccs1)CC2	-1.2	28.4	-6.9	-0.3	-1.2	-3.0
CCOC(=O)c1cc2c(=O)n3ccccc3nc2n(Cc2ccco2)c1=NC(=O)c1cccnc1	-29.6	51.8*	-5.3	-0.6	-2.1	-17.9
Cc1c(O)ccc(C(=O)COc2ccccc2F)c1O	7.0	37.1*	-5.9	7.3	7.7	5.3
Cc1nn(C)c(C)c1N1C(=O)c2cccc3c(Br)ccc(c23)C1=O	1.9	62.4	-15.6	5.8	6.6	2.7
CCCn1nc(C(=O)NNC(=O)CCCOc2ccc(C)cc2)c2ccccc2c1=O	-37.4	12.8	-4.1	-1.3	-0.5	-29.1
CN(C)S(=O)(=O)NCC1CCCN(Cc2cc3ccccc3s2)C1 (stereo not given)	-32.9	4.6	-7.5	-0.1	-0.2	-20.6
CC(C)[C@H]1C(=O)Nc2ccccc2N1C(=O)N[C@@H](Cc1ccccc1)C(=O)N[C@@H](Cc1ccccc1)C(=O)O	-19.8	6.2	-5.5	0.8	0.8	-1.4
CC(=O)Nc1nc(-c2ccc([N+](=O)[O-])cc2)cs1	0.2	23.3	1.7	1.2	-1.0	1.7
Brc1ccc(Nc2nc(-c3cccnc3)cs2)cc1	-26.3	59.4	-9.8	-1.1	-2.6	17.0
Cc1cc(C(=O)OCC(=O)N2CCC(C)CC2)c2ccccc2n1	-26.0	12.2	-7.7	5.1	2.5	-5.5
COc1ccc(N2CCc3c(C)nc4c(OC)cccc4c32)cc1	-5.4	70.4*	-10.3	1.0	0.1	5.8
O=C(Nc1cccc2cccnc12)c1ccc(Br)o1	9.4	75.4*	0.6	-1.6	-1.5	-16.2
C[C@H](NC(=O)c1ccc(C(C)(C)C)cc1)C(=O)N1CCOCC1	22.3	0.5	-5.4	2.4	2.0	-6.4
CCCn1cnc2c(=O)oc3ccccc3c21	3.1	31.2	-18.6	1.9	-1.0	11.4
